Assay outcomes: PubChem BioAssay, several laboratories
Shown are actives, neighbours in structure and some others; about 12% of the full set was active somewhere.
Lmaj promast: Leishmania major promastigote growth inhibition, primary screen | Leishmania major promastigotes, resazurin fluorescence viability | inhibition, % at 10 µM | 200,000 compounds, 9% hits | AID 1063, 2008; in the data active = inhibition above about 50%;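 note: promastigotes grown with compound for 44 hours at 28 °C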
Cl transport mod: KCC2 cotransporter modulators, thallium flux, primary screen, cell-based, HEK293 KCC2, FluoZin-2 fluorescence, MLSMR. KCC2 cells, thallium flux FluoZin-2 fluorescence. B-score of Tl+ flux slope (higher = more flux/activation; lower = inhibition) at 10 µM. 190,000 compounds, 2.2% hits. Solute carrier family 12 member 5 (Homo sapiens), Q9H2X9;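 active = thallium flux slope and its plate-corrected score both differing from the plate sample mean at a set confidence after two filtering rounds, in either direction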;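 note: slope of fluorescence scaled to starting intensity during 10 to 20 s after thallium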
WT yeast gro inh: growth inhibition of WT strain, primary screen, mitochondrial fusion inhibitor project, WT and mutant strains, chemical genetic; mitochondrial fusion phenotypic screen; inhibition, % at 10 µM; 190,000 compounds, 2.1% hits; AID 1362, 2008; in the data active = inhibition above about 58%; tested in S. cerevisiae
Diaph act CS: compounds boosting diaphorase resazurin reduction – biochemical, uHTS, resorufin fluorescence, counter-screen for diaphorase-coupled primary assays, primary screen | Diaphorase/resazurin coupled assay, 16 min; hits give high values; 1 = vehicle wells, 0 = NADH-free wells | activation factor at 20 µM | 190,000 compounds, 0.005% hits | AID 1229, 2008;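 active = diaphorase activity raised at least twofold by the compound at 20 µM; inactive = activation factor below 2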
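Material: purified diaphorase enzyme from Clostridium kluyveri; Also added: 0.114 mM NADH and 0.1 mM resazurin, final amounts; Doses: single compound dose of 20 µM, 1% DMSO final; Times: 16 min enzyme reaction, ambient temperature; Detection: resorufin fluorescence, excitation 544 nm, emission 590 nm; Measure: increased resorufin signal from activators or reducing compounds.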
ROMK primary: ROMK potassium channel modulators, primary screen, cell-based, thallium flux, MLSMR library. B-score at 10 µM. Tet-inducible ROMK, thallium flux fluorescence; actives lie on both sides. 130,000 compounds, 2% hits;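 active = signal ratio slope over the read window, or its plate-corrected B-score, at least 3 SD from the plate mean, either direction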;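 note: B-score of the F/F0 ratio slope over 7 to 12 s after thallium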
Target sequence (P48048 whole entry, looked up): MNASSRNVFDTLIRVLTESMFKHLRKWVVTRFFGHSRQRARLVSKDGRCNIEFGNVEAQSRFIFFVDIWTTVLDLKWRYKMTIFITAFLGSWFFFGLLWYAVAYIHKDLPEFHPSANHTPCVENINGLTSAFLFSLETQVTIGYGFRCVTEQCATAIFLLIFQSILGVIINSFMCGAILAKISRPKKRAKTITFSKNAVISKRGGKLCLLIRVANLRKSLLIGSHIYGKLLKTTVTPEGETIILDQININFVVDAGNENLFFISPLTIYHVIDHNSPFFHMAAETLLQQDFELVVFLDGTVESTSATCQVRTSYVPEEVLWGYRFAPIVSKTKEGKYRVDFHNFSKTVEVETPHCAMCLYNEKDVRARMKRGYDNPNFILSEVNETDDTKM
Diaphorase inh: diaphorase inhibitors and chemical oxidizers, primary screen, counter-screen for diaphorase-coupled primary assays, biochemical, uHTS, resorufin fluorescence; diaphorase resazurin-to-resorufin fluorescence, NADH, 16 min; bacterial (C. kluyveri) enzyme, not human; inhibition, % at 20 µM; 190,000 compounds, 0.69% hits; AID 1217, 2008;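 active = primary screen inhibition at 20 µM above a set limit, cut at about 50% in these data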;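 note: plate controls were DMSO with full reaction for no effect and wells lacking NADH for full effect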
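Test system: bacterial diaphorase enzyme (C. kluyveri); Quantity: 0.14 U/mL diaphorase, enzyme working solution; Times: reaction incubation of 16 min at room temperature; Measured by: fluorescence of resorufin formed from resazurin, Ex 544/Em 590 nm; Benchmarks: positive control minus NADH, DMSO neutral control.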
* = called active by the depositor.

How did O=C(CS(=O)c1ccc(C(F)(F)F)cc1[N+](=O)[O-])Oc1ccccc1 (configuration not stated) do in these assays?
Lmaj promast: -5; Cl transport mod: -0.0039; WT yeast gro inh: 2; Diaph act CS: 1; Diaphorase inh: -4

Results for CCCC(=O)Nc1cc(-c2nc3ncccc3o2)ccc1C ?
Lmaj promast: 89*; Cl transport mod: 1.2; WT yeast gro inh: -6; Diaph act CS: 1; Diaphorase inh: 0

What do the screens show for `CCOc1ccc(/C=N/NC(=O)c2ccc(Cn3cc([N+](=O)[O-])cn3)o2)cc1`?
Lmaj promast: 1; Cl transport mod: 1.5; WT yeast gro inh: 13; Diaph act CS: 0.9; ROMK primary: 0.63; Diaphorase inh: 6

What do the screens show for `CCOC(=O)c1ccc(N/C(=N\S(=O)(=O)c2ccccc2C)c2ccccc2)cc1`?
Lmaj promast: 88*; Cl transport mod: -0.064; WT yeast gro inh: 6; Diaph act CS: 0.9; Diaphorase inh: 13

How did CC(=O)Oc1ccc(N(C(C)=O)S(=O)(=O)c2cccs2)cc1 do in these assays?
Lmaj promast: -7; WT yeast gro inh: 66*; Diaph act CS: 1; ROMK primary: 0.11; Diaphorase inh: 3

Results for Cc1ccc(C(c2nnnn2C2CCCCC2)N2CCc3ccccc32)cc1 (configuration not stated) ?
Lmaj promast: 53*; Cl transport mod: -0.18; WT yeast gro inh: 38; Diaph act CS: 0.9; ROMK primary: -0.44; Diaphorase inh: 14

How did O=C(CC(=O)c1ccccc1O)c1ccc(F)cc1 do in these assays?
Lmaj promast: 97*; Cl transport mod: 24*; WT yeast gro inh: 63; Diaph act CS: 1; ROMK primary: 1.4; Diaphorase inh: 2

What do the screens show for `N#Cc1c(NC(=O)C2CC(c3ccccc3O)=NO2)sc2c1CCC2` (configuration not stated)?
Lmaj promast: -3; Cl transport mod: -0.79; WT yeast gro inh: 16; Diaph act CS: 0.8; Diaphorase inh: 15

Results for COc1ccc(/C=N/OCC(=O)Nc2ccc3c(c2)OCO3)c(OC)c1 ?
Lmaj promast: -4; Cl transport mod: -1.8; WT yeast gro inh: 14; Diaph act CS: 0.9; ROMK primary: 0.35; Diaphorase inh: 13

Results for Cc1nnc(SCC(=O)NNC(=O)c2ccccc2)n1-c1ccccc1 ?
Lmaj promast: 66*; Cl transport mod: 0.28; WT yeast gro inh: 6; Diaph act CS: 0.9; ROMK primary: 0.93; Diaphorase inh: 10

How did S=c1[nH]nc(CCc2ccccc2)n1Cc1ccccc1 do in these assays?
Lmaj promast: -1; WT yeast gro inh: -6; Diaph act CS: 0.9; Diaphorase inh: 9

How did COc1ccc(NC(=O)c2sc3cc(C(F)(F)F)cnc3c2-c2cccs2)cc1 do in these assays?
Lmaj promast: 9; Cl transport mod: 0.79; WT yeast gro inh: 2; Diaph act CS: 0.9; ROMK primary: 0.53; Diaphorase inh: 8

What do the screens show for `COc1ccc(NC(=O)CCN2CCN(S(=O)(=O)c3cc(Cl)ccc3Cl)CC2)cc1`?
Lmaj promast: 96*; WT yeast gro inh: 8; Diaph act CS: 0.9; ROMK primary: -2.1; Diaphorase inh: 9

How did O=C1CCCN1CCCNS(=O)(=O)c1ccc(Br)cc1 do in these assays?
Lmaj promast: 2; Cl transport mod: -0.0038; WT yeast gro inh: -6; Diaph act CS: 0.8; ROMK primary: -0.53; Diaphorase inh: 17

Results for Cc1ccc(C(=O)COC(=O)CNS(=O)(=O)c2ccccc2)cc1[N+](=O)[O-] ?
Lmaj promast: -9; Cl transport mod: -0.024; WT yeast gro inh: -1; Diaph act CS: 1; Diaphorase inh: 0

Results for CCc1ccc2c(c1)c(N=NC1=NC(=O)CS1)c(O)n2CC ?
Lmaj promast: -3; WT yeast gro inh: -7; Diaph act CS: 0.2; Diaphorase inh: 79*

How did CN(C)S(=O)(=O)c1cccc(NC(=O)Cc2ccc(Cl)cc2)c1 do in these assays?
Lmaj promast: 67*; Cl transport mod: -1.7; WT yeast gro inh: 11; Diaph act CS: 0.9; Diaphorase inh: 10
